Source: ChEMBL document CHEMBL4033743, “Design, synthesis, and structure-activity relationships of pyrimido[4,5-b]indole-4-amines as microtubule depolymerizing agents that are effective against multidrug resistant cells” (Bioorg Med Chem Lett, 2017)
Activity calls are given as the source filed them.

Experiments:
[1] = Induction of microtubule depolymerization in rat A10 cells assessed as cellular microtubule loss incubated for 18 hrs by indirect immunofluorescence assay; type: cell-based; conditions: A10, 18 h
Outline: (§1)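 Cellular microtubule loss was scored. EC50 was defined as the concentration causing 50% loss of cellular microtubules.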

MDA-MB-435 = assay: Antiproliferative activity against human MDA-MB-435 cells by SRB assay; type: functional, cell-based
Outline: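 Proliferation of MDA-MB-435 melanoma cells was read by sulforhodamine B (SRB) assay. IC50 was taken as the concentration causing 50% inhibition of proliferation.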

[2] = Ratio of EC50 for induction of microtubule depolymerization in rat A10 cells to IC50 for antiproliferative activity against human MDA-MB-435 cells
[3] = Inhibition of bovine brain tubulin assembly; parameters: species or system Bos taurus
Bos taurus = species: Bos taurus; assay: Inhibition of [3H]colchicine binding to bovine brain tubulin at 5 uM
SK-OV-3 = assay: Antiproliferative activity against human SKOV3 cells by SRB assay; type: functional, cell-based
Outline: (§2)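 Antiproliferative IC50s were measured by SRB assay in isogenic cell-line pairs. For Pgp-mediated resistance, the pair was parental SK-OV-3 ovarian cancer cells and Pgp-expressing SK-OV-3 MDR-1-M6/6 cells. For βIII-tubulin-mediated resistance, the pair was parental HeLa cells and βIII-tubulin-expressing HeLa cells.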

[4] = Antiproliferative activity against human SKOV3-MDR1-M6/6 cells by SRB assay; type: functional, cell-based; outline: as §2
[5] = Resistance index, ratio of IC50 for antiproliferative activity against human SKOV3-MDR1-M6/6 cells to IC50 for antiproliferative activity against human SKOV3 cells; type: functional
Outline: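 Relative resistance (Rr) was calculated as the SRB IC50 in Pgp-expressing SK-OV-3 MDR-1-M6/6 cells divided by the SRB IC50 in parental SK-OV-3 cells.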

HeLa [6] = assay: Antiproliferative activity against human HeLa cells by SRB assay; type: functional, cell-based; outline: as §2
HeLa [7] = assay: Antiproliferative activity against human HeLa cells expressing beta3-tubulin by SRB assay; type: functional, cell-based; outline: as §2
HeLa [8] = assay: Resistance index, ratio of IC50 for antiproliferative activity against human HeLa cells expressing beta3-tubulin cells to IC50 for antiproliferative activity against human HeLa cells; type: functional
Outline: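 Relative resistance (Rr) was calculated as the SRB IC50 in βIII-tubulin-expressing HeLa cells divided by the SRB IC50 in parental HeLa cells.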

Rattus norvegicus = species: Rattus norvegicus; assay: Induction of microtubule depolymerization in rat A10 cells assessed as cellular microtubule loss up to 40 uM incubated for 18 hrs by indirect immunofluorescence assay; type: cell-based; outline: as §1

SMILES | EC50 [1] | IC50 (MDA-MB-435) | Ratio [2] | IC50 [3] | inhibition (Bos taurus) | IC50 (SK-OV-3) | IC50 [4] | Ratio IC50 [5] | IC50 (HeLa [6]) | IC50 (HeLa [7]) | Ratio IC50 (HeLa [8]) | Activity (Rattus norvegicus)
COc1ccc2c(c1)CCCN2c1nc(N)nc2[nH]c3cccc(Cl)c3c12 | 3700 nM | 271 nM | 15 | – | – | – | – | – | – | – | – | –
COc1ccc(N(C)c2nc(C)nc3[nH]c4ccccc4c23)cc1 | 130 nM | 33.9 nM | 3.8 | 1200 nM | 67% | 60.5 nM | 78 nM | 1.3 | 50.5 nM | 31.8 nM | 0.6 | –
COc1ccc(N(C)c2ncnc3[nH]c4ccccc4c23)cc1 | 1200 nM | 130 nM | 9.2 | 2300 nM | 62% | 173 nM | 224 nM | 1.4 | 142 nM | 99.5 nM | 0.8 | –
CSc1ccc(N(C)c2nc(N)nc3[nH]c4ccccc4c23)cc1 | 1100 nM | 89.1 nM | 12 | 2300 nM | 67% | 156 nM | 160 nM | 1 | 118 nM | 78.4 nM | 0.7 | –
COc1ccc2c(c1)CCCN2c1nc(N)nc2[nH]c3ccccc3c12 | 150 nM | 54.4 nM | 2.8 | 2200 nM | 71% | 83.2 nM | 135 nM | 1.6 | 72.1 nM | 87 nM | 1.2 | –
COc1ccc(N(C)c2nc(N)nc3[nH]c4cccc(C)c4c23)cc1 | 1400 nM | 220 nM | 6.5 | – | – | – | – | – | – | – | – | –
COc1ccc(N(C)c2nc(N)nc3[nH]c4cccc(Cl)c4c23)cc1 | – | 3900 nM | – | – | – | – | – | – | – | – | – | inactive
